{"data": "Assay results of several laboratories", "observed": "cell growth or viability", "note": "Each line is one published result; the experiments were not run side by side."}
{"Compound": "O=C1Nc2ccccc2C1=NNc1nnc2n1N=C(c1ccccc1)CS2", "cell line": "OVCAR-4", "method": "SRB", "tested at": "10 µM", "endpoint": "inhibition", "value": "41%"}
{"Compound": "COc1ccc(-c2ccc(-c3ccc(C(=N)N)nc3)s2)cc1Cl", "cell line": "OVCAR-4", "method": "SRB", "endpoint": "GI50", "value": "1740 nM"}
{"Compound": "CC(C)C[C@H](NC(=O)[C@H](Cc1ccccc1)NC(=O)c1cnccn1)B(O)O", "cell line": "HCC38", "method": "ATP luminescence", "endpoint": "IC50", "value": "9.9 nM"}
{"Compound": "COc1cccc(NC(=O)CN2C(=O)/C(=C/c3cccs3)SC2=S)c1", "cell line": "A549", "method": "MTT", "tested at": "10 µM", "endpoint": "inhibition", "value": "12.4%"}
{"Compound": "COc1cccc(Oc2ccccc2NC(=O)CNC(=O)c2cccc3ccccc23)c1", "cell line": "OVCAR-4", "method": "SRB", "time": "48 h", "endpoint": "GI50", "value": "776 nM"}
{"Compound": "COc1cc(-c2ccc(-c3ccc(C(=N)N)nc3)s2)cc(OC)c1OC", "cell line": "OVCAR-4", "method": "SRB", "endpoint": "GI50", "value": "2690 nM"}
{"Compound": "CCOc1ccc(/C=C2\\SC(=S)N(CC(=O)Nc3ccccc3)C2=O)cc1", "cell line": "A549", "method": "MTT", "tested at": "10 µM", "endpoint": "inhibition", "value": "48.2%"}
{"Compound": "Cn1nnc2c(C(N)=O)ncn2c1=O", "cell line": "AZ-521", "endpoint": "EC50", "value": "173000 nM"}
{"Compound": "COc1cccc(NC(=O)CN2C(=O)/C(=C/c3ccco3)SC2=S)c1", "cell line": "A549", "method": "MTT", "tested at": "10 µM", "endpoint": "inhibition", "value": "13.7%"}
{"Compound": "NC(=O)c1cc(Cl)ccc1NC(=O)COc1ccccc1", "cell line": "OVCAR-4", "endpoint": "GI50", "value": "> 100000 nM"}
